Measurements published in ChEMBL document CHEMBL3627607, “A Novel Pyrazolopyridine with in Vivo Activity in Plasmodium berghei- and Plasmodium falciparum-Infected Mouse Models from Structure-Activity Relationship Studies around the Core of Recently Identified Antimalarial Imidazopyridazines” (J Med Chem, 2015).
Activity calls are given as the source filed them. No cut-off for these calls is given here.

How the values were obtained:
Liver microsome [1] = assay: Drug metabolism in rat liver microsomes assessed as 5-(3-(Cyclopropylsulfonyl)phenyl)-3-(4-(methylsulfonyl)-phenyl)pyrazolo[1,5-a]pyridine formation at 10 uM after 1 hr by LC-MS/MS analysis; type: ADME
In short: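 Metabolites identified by LC-ESI-MS/MS after in vitro incubation with rat liver microsomes.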

[2] = Tmax in Plasmodium falciparum 3D7 infected in non-myelodepleted NOD-SCID IL2Rgammanull mouse engrafted with human erythrocytes at 30 mg/kg, po; type: ADME, organism-based; settings: in vivo
In short: (§1)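 Humanized NSG mice infected with P. falciparum received one oral dose per day for 4 consecutive days. Blood was sampled for exposure, with levels of both parent and its main active metabolite measured. Tmax was taken from the blood concentration–time profile after oral dosing.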

Plasmodium berghei [3] = assay: Antiplasmodial activity against Plasmodium berghei ANKA expressing GFP infected in mouse assessed as means survival days at 50 mg/kg, po qd for 4 days; type: functional
In short: (§2)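 Mice (n = 3) infected with GFP-transfected P. berghei ANKA. Compounds dissolved or suspended in HPMC vehicle (0.5% w/v hydroxypropylmethylcellulose, 0.5% v/v benzyl alcohol, 0.4% v/v Tween 80, 0.9% w/v NaCl in water). Dosed orally 4, 24, 48 and 72 h after infection. Parasitemia read by flow cytometry (detection limit 0.1%). Survival recorded as mean survival time in days.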

[4] = Cmax in Plasmodium falciparum 3D7 infected in non-myelodepleted NOD-SCID IL2Rgammanull mouse engrafted with human erythrocytes at 10 mg/kg, po; type: ADME, organism-based; design: dose 10 mg/kg, route oral; settings: in vivo
In short: (§3)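 Engrafted NSG (scid IL2Rgc null) mice infected with P. falciparum were given one oral dose per day for four days. Blood was sampled to measure parent and its sulfone metabolite.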

[5] = AUC (0 to 2 hrs) in Plasmodium falciparum 3D7 infected in non-myelodepleted NOD-SCID IL2Rgammanull mouse engrafted with human erythrocytes at 0.1 mg/kg, po; type: ADME, organism-based; design: time < 2 hr, dose 0.1 mg/kg, route oral; settings: in vivo; in short: as §3
Blood [6] = assay: Drug metabolism in rat blood assessed as metabolite formation from sulfone oxidation on pyrazole at 20 mg/kg, po and 5 mg/kg, iv by LC-MS/MS analysis; type: ADME, organism-based; settings: in vivo
In short: (§4)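 Metabolites identified by LC-ESI-MS/MS in blood samples from the rat PK study (oral and intravenous dosing).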

Plasmodium berghei [7] = assay: Antiplasmodial activity against Plasmodium berghei ANKA expressing GFP infected in mouse assessed as means survival days at 10 mg/kg, po qd for 4 days; type: functional; in short: as §2
[8] = Tmax in Plasmodium falciparum 3D7 infected in non-myelodepleted NOD-SCID IL2Rgammanull mouse engrafted with human erythrocytes at 0.5 mg/kg, po; type: ADME, organism-based; settings: in vivo; in short: as §1
[9] = Cmax in Plasmodium falciparum 3D7 infected in non-myelodepleted NOD-SCID IL2Rgammanull mouse engrafted with human erythrocytes at 0.1 mg/kg, po; type: ADME, organism-based; design: dose 0.1 mg/kg, route oral; settings: in vivo; in short: as §3
[10] = Oral bioavailability in rat at 15 mg/kg; type: ADME, organism-based; settings: in vivo
Plasmodium berghei [11] = assay: Antiplasmodial activity against Plasmodium berghei ANKA expressing GFP infected in mouse assessed as reduction of parasitemia level at 10 mg/kg, po qd for 4 days measured on day 4 post last dose by flow cytometric analysis relative to control; type: functional; design: scale not given: the % may be the effect or the level left
In short: (§5)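 Mice (n = 3) infected with GFP-transfected P. berghei ANKA. Test agents were suspended in HPMC vehicle (0.5% w/v hydroxypropylmethylcellulose, 0.5% v/v benzyl alcohol, 0.4% v/v Tween 80, 0.9% w/v NaCl in water). Dosed orally at 4, 24, 48 and 72 h post-infection. Parasitemia read by flow cytometry on day 4 (96 h), detection limit 0.1%. Activity = control-minus-treated mean % parasitemia, relative to control.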

[12] = Drug level in mouse blood at 50 mg/kg, po after 1 hr; type: ADME, organism-based; settings: read-out: Drug uptake
In short: (§6)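 Snapshot whole-blood levels of parent and its sulfone metabolite at 1, 4 and 24 h after the first 50 mg/kg oral dose. Samples came from the P. berghei-infected efficacy mice, dosed in HPMC suspension vehicle.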

Rattus norvegicus = assay: Volume of distribution in rat at 5 mg/kg, iv; type: ADME, organism-based; settings: in vivo
[13] = Selectivity index, ratio of IC50 for CHO cells to IC50 for Plasmodium falciparum NF54; type: toxicity, cell-based; settings: hamster, read-out: Ratio IC50
Blood [14] = assay: Drug metabolism in mouse assessed as 5-(3-(Cyclopropylsulfonyl)phenyl)-3-(4-(methylsulfonyl)-phenyl)pyrazolo[1,5-a]pyridine level in blood at 50 mg/kg, po after 4 hrs; type: ADME, organism-based; settings: in vivo; in short: as §6
Liver microsome [15] = assay: Metabolic stability of the compound in rat liver microsomes assessed as compound remaining at 0.1 uM after 30 mins by LC-MS/MS analysis; type: ADME; settings: 0.5 h
Blood [16] = assay: Drug metabolism in rat blood assessed as metabolite formation from sulfone oxidation on pyridine core and phenyl ring at 20 mg/kg, po and 5 mg/kg, iv by LC-MS/MS analysis; type: ADME, organism-based; settings: in vivo; in short: as §4
Plasmodium berghei [17] = assay: Antiplasmodial activity against Plasmodium berghei ANKA expressing GFP infected in mouse assessed as reduction of parasitemia level at 3 mg/kg, po qd for 4 days measured on day 4 post last dose by flow cytometric analysis relative to control; type: functional; design: scale not given: the % may be the effect or the level left; in short: as §5
[18] = Half life in rat at 15 mg/kg, po; type: ADME, organism-based; settings: in vivo
[19] = AUC (0 to 8 hrs) in Plasmodium falciparum 3D7 infected in non-myelodepleted NOD-SCID IL2Rgammanull mouse engrafted with human erythrocytes at 0.5 mg/kg, po; type: ADME, organism-based; design: dose 0.5 mg/kg, time < 8 hr, route oral; settings: in vivo; in short: as §3
Plasmodium berghei [20] = assay: Antiplasmodial activity against Plasmodium berghei ANKA expressing GFP infected in mouse assessed as reduction of parasitemia level at 50 mg/kg, po qd for 4 days measured on day 4 post last dose by flow cytometric analysis relative to control; type: functional; design: scale not given: the % may be the effect or the level left; in short: as §5
[21] = Selectivity index, ratio of IC50 for CHO cells to IC50 for multidrug resistant Plasmodium falciparum K1; type: toxicity, cell-based; settings: hamster, read-out: Ratio IC50
Plasmodium falciparum [22] = assay: Antiplasmodial activity against Plasmodium falciparum 3D7 infected in po dosed non-myelodepleted NOD-SCID IL2Rgammanull mouse engrafted with human erythrocytes assessed as reduction of parasitemia level administered qd for 4 days; type: functional; settings: 3D7, po, 96 h
In short: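 P. falciparum-infected engrafted NSG mice were dosed orally once daily for four consecutive days. Blood parasitemia was monitored, and a 90% effective dose was derived along with the blood exposure at that dose.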

Liver microsome [23] = assay: Metabolic stability of the compound in human liver microsomes assessed as compound remaining at 0.1 uM after 30 mins by LC-MS/MS analysis; type: ADME; settings: 0.5 h
[24] = Drug level in mouse blood at 50 mg/kg, po after 24 hrs; type: ADME, organism-based; settings: blood, read-out: Drug uptake; in short: as §6
Plasmodium berghei [25] = assay: Antiplasmodial activity against Plasmodium berghei ANKA expressing GFP infected in mouse assessed as mouse cured from disease at 50 mg/kg, po qd for 4 days; type: functional, organism-based
[26] = AUC (0 to 8 hrs) in Plasmodium falciparum 3D7 infected in non-myelodepleted NOD-SCID IL2Rgammanull mouse engrafted with human erythrocytes at 1.5 mg/kg, po; type: ADME, organism-based; design: dose 1.5 mg/kg, time < 8 hr, route oral; settings: in vivo; in short: as §3
[27] = AUC (0 to 8 hrs) in Plasmodium falciparum 3D7 infected in non-myelodepleted NOD-SCID IL2Rgammanull mouse engrafted with human erythrocytes at 10 mg/kg, po; type: ADME, organism-based; design: time < 8 hr, dose 10 mg/kg, route oral; settings: in vivo; in short: as §3
Plasmodium falciparum [28] = assay: Antiplasmodial activity against drug sensitive Plasmodium falciparum NF54 infected in human erythrocytes after 48 hrs by [3H]-hypoxanthine incorporation assay; type: functional, organism-based
[29] = Metabolic stability of the compound in mouse liver microsomes assessed as compound remaining at 0.1 uM after 30 mins by LC-MS/MS analysis; type: ADME; settings: 0.5 h
[30] = Cmax in Plasmodium falciparum 3D7 infected in non-myelodepleted NOD-SCID IL2Rgammanull mouse engrafted with human erythrocytes at 1.5 mg/kg, po; type: ADME, organism-based; design: dose 1.5 mg/kg, route oral; settings: in vivo; in short: as §3

SMILES: C[S+]([O-])c1ccc(-c2cnn3ccc(-c4cccc(S(=O)(=O)C5CC5)c4)cc23)cc1 (stereo unspecified)
- Drug metabolism (Liver microsome [1]): metabolite_detected
- Tmax [2]: 6 h
- MSD (Plasmodium berghei [3]): >30 days
- Cmax [4]: 50 ng/mL
- AUC(0-t) at 2 h [5]: 2.1 ng·h/mL
- Drug metabolism (Blood [6]): metabolite_detected
- MSD (Plasmodium berghei [7]): 8 days
- Tmax [8]: 0.25 h
- Cmax [9]: 2 ng/mL
- bioavailability [10]: 14%
- Activity (Plasmodium berghei [11]): 99.9%
- concentration at 1 h [12]: 2960 nM
- Vd (Rattus norvegicus): 6.8 L/kg
- selectivity ratio [13]: > 1000
- Drug metabolism (Blood [14]): 10.3 µM
- Stability (Liver microsome [15]): Stable
- Drug metabolism (Blood [16]): metabolite_detected
- Activity (Plasmodium berghei [17]): 75%
- half-life [18]: 1 h
- AUC(0-t) at 8 h [19]: 12.1 ng·h/mL
- Activity (Plasmodium berghei [20]): 99.8%
- selectivity ratio [21]: > 1000
- ED90 (Plasmodium falciparum [22]): 0.5 mg/kg
- Stability (Liver microsome [23]): Stable
- concentration at 24 h [24]: 30 nM
- Activity (Plasmodium berghei [25]): Active
- AUC(0-t) at 8 h [26]: 40.5 ng·h/mL
- AUC(0-t) at 8 h [27]: 293 ng·h/mL
- IC50 (Plasmodium falciparum [28]): 6 nM
- Stability [29]: Stable
- Cmax [30]: 30 ng/mL
